Assay results reported in publication PMC3113562 (Nucleic Acids Research, 2011).
Where two headings read alike, the source gives them in different places.

What was measured:
[1] = target: T1, human 8-oxoguanine DNA glycosylase (OGG1) (Homo sapiens, UniProt O15527); assay type: biochemical; details: for ΔΔG° cognate vs non-cognate ligand: from ratio of Ki values, T = 310 K; for increase in the affinity for OGG1 vs the corresponding non-cognate ligand: ratio of Ki (KM) values, vs dGMP, ss G11 or ds G11
Summary of the method: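 Recombinant human OGG1 from E. coli BL21(DE3), with active enzyme titrated by burst-phase kinetics. Reaction: 0.5 nM enzyme and 22 nM (2 × KM) oxoG ds substrate in 50 mM Tris–HCl pH 7.5, 100 mM NaCl, 1 mM EDTA, 1 mM DTT, 37°C, 2–10 min, NaOH-quenched. Competitor spans 0.1–10 × I50. Ki = I50/3; ΔG° = –RT ln Kd (310 K); ΔΔG° from differences.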

[2] = system: E. coli 8-oxoguanine DNA glycosylase (Fpg); details: read-out: Ki (Fpg); cited from earlier work
[3] = target: T1, human 8-oxoguanine DNA glycosylase (OGG1); details: cited from earlier work
[4] = read-out: Ki (affinity for OGG1)

T1 sequence (O15527 whole entry): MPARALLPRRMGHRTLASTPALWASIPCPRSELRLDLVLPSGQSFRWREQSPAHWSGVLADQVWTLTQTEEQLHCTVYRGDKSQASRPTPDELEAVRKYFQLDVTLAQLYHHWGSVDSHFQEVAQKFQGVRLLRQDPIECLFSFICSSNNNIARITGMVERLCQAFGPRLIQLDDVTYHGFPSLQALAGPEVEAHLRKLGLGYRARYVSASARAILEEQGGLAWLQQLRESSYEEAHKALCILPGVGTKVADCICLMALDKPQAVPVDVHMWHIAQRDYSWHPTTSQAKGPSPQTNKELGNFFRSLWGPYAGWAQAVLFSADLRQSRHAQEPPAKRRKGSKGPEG

Row | Compound | Ki [1, 4] [µM] | cleavage by OGG1 [3] | ΔΔG° cognate vs non-cognate ligand [1] [kcal/mol] | increase in the affinity for OGG1 vs the corresponding non-cognate ligand [1] [fold] | also measured
1 | dCdp(TCTCCCTTCGCTCCTTTCCTCT) (5'-dC with phosphate prefix in name, chemistry otherwise not given here) [G11] | 20 | – | – | – | Ki [2]: 10 µM
2 | r(pC)10 | 130 | – | – | – | –
3 | O=P(O)(O)O [Pi, orthophosphate, reference compound] | – | – | – | – | Ki [1]: 68000 µM
4 | dCdp(TCTCCCTTCXCTCCTTTCCTCT) [OG11] | 0.08 | not cleaved | ~-3.3 | 250 | –
5 | r(pA)10 | 140 | – | – | – | –
6 | Nc1nc2c([nH]c(=O)n2[C@H]2C[C@H](O)[C@@H](COP(=O)(O)O)O2)c(=O)[nH]1 [oxo-dGMP, reference compound] | – | not cleaved | -0.8 | 4.1 | tighter binding than one non-cognate d(pN)n unit within DNA ([1]; vs extrapolated Ki = 12 mM): ~7.5 fold
